Measurements reported in ChEMBL document CHEMBL1150350, “Evaluation of the amino acid binding site of Mycobacterium tuberculosis glutamine synthetase for drug discovery” (Bioorg Med Chem, 2008).
pIC50, pKi: −log10 of the molar value. The source made the active and inactive calls. No cut-off for these calls is given here.

Tests used:
[1] = system: Mycobacterium tuberculosis; experiment: Activation of Mycobacterium tuberculosis glutamine synthetase at 0.50 mM in water
Outline: (§1)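 Unadenylylated MtGS from an E. coli expression strain, 7 nM subunit, in 50 mM HEPES-HCl pH 7.5 with 25 mM MgCl2, 1 mM ATP and 30 mM NH4Cl. Compound (water stock) was preincubated 20 min at RT, then 10 mM L-glutamate was added and the reaction run 60 min at RT. Released Pi was read at A635 minus a no-GS/no-ATP background. Triplicate; % of uninhibited; t-test, p<0.1.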

[2] = system: Mycobacterium tuberculosis; experiment: Inhibition of Mycobacterium tuberculosis glutamine synthetase at 1 mM in DMSO
Outline: (§2)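 Compound from a DMSO stock (2% v/v DMSO final) was preincubated 20 min at RT with unadenylylated MtGS (7 nM subunit) in 50 mM HEPES-HCl pH 7.5, 25 mM MgCl2, 1 mM ATP and 30 mM NH4Cl. Started with 10 mM L-glutamate, 60 min at RT. Phosphate read at 635 nm, corrected by a compound-background plate lacking GS and ATP. Triplicate, % vs uninhibited enzyme.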

Glutamine synthetase [3] = molecular target: T1, Glutamine synthetase (Salmonella typhimurium (strain LT2 / SGSC1412 / ATCC 700720), UniProt P0A1P6); experiment: Inhibition of Salmonella Typhimurium glutamine synthetase by transferase assay; parameters: species or system Salmonella enterica subsp. enterica serovar Typhimurium
T1 sequence (P0A1P6 whole entry): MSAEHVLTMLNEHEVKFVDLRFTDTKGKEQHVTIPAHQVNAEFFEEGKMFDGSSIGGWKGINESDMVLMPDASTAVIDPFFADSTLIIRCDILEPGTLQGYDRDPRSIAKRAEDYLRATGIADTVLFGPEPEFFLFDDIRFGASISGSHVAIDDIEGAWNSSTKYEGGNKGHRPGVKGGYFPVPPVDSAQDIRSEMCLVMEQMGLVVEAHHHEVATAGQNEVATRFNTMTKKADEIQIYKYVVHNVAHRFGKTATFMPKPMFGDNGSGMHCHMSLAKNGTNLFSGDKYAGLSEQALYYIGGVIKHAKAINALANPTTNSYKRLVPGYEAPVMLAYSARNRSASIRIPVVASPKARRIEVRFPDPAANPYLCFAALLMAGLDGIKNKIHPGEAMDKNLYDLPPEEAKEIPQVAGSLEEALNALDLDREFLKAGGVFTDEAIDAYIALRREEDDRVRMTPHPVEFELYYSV

[4] = Inhibition of Mycobacterium tuberculosis glutamine synthetase by transferase assay
Ovis aries [5] = species: Ovis aries; experiment: Inhibition of sheep brain glutamine synthetase at 0.5 mM by transferase assay
[6] = molecular target: T2, Glutamine synthetase (Glycine max) (UniProt Q43760); experiment: Inhibition of soybean glutamine synthetase at 0.5 mM by transferase assay
T2 sequence (whole entry): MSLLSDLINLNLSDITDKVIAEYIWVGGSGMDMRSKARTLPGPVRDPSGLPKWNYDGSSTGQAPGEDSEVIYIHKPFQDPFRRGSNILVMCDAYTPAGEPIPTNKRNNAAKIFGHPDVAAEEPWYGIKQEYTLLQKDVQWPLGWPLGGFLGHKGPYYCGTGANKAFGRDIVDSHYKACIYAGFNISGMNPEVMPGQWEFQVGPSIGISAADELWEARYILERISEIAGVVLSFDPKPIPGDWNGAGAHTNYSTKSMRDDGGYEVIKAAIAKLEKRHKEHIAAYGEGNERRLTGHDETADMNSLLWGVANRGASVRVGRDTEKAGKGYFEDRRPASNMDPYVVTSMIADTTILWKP

[7] = system: Mycobacterium tuberculosis; conditions: at 1 mM
[8] = system: Mycobacterium tuberculosis; experiment: Inhibition of Mycobacterium tuberculosis glutamine synthetase at 0.75 mM in DMSO; outline: as §2
[9] = system: Mycobacterium tuberculosis; experiment: Inhibition of Mycobacterium tuberculosis glutamine synthetase at 0.90 mM in water; outline: as §1
[10] = system: Mycobacterium tuberculosis; experiment: Activation of Mycobacterium tuberculosis glutamine synthetase at 1 mM in water; outline: as §1
[11] = system: Mycobacterium tuberculosis; experiment: Inhibition of Mycobacterium tuberculosis glutamine synthetase at 0.50 mM in water; outline: as §1
Ovis aries [12] = species: Ovis aries; experiment: Inhibition of sheep brain glutamine synthetase at 25 mM
[13] = system: Mycobacterium tuberculosis; experiment: Inhibition of Mycobacterium tuberculosis glutamine synthetase at 0.20 mM in water; outline: as §1
[14] = Inhibition of Escherichia coli glutamine synthetase by transferase assay
Escherichia coli = experiment: Inhibition of Escherichia coli glutamine synthetase at 1.1 mM
[15] = system: Mycobacterium tuberculosis; experiment: Inhibition of Mycobacterium tuberculosis glutamine synthetase at 0.93 mM in water; outline: as §1
[16] = Inhibition of sheep brain glutamine synthetase by transferase assay; parameters: species or system Ovis aries
Glutamine synthetase [17] = molecular target: T3, Glutamine synthetase (Glycine max, UniProt Q43760); experiment: Inhibition of soybean glutamine synthetase by transferase assay
T3 sequence (Q43760 whole entry): T2 sequence (whole entry)

Compound: CSc1cccc(N[C@@H](CO)C(=O)O)c1
- Activity [1]: Active

Compound: NC[C@H](O)CC[C@H](N)C(=O)O
- inhibition [2]: 56%
- pKi (Glutamine synthetase [3]): 4.40
- pIC50 [4]: 3.21
- inhibition (Ovis aries [5]): 22%
- inhibition [6]: 21%
- inhibition [7]: 58%

Compound: CCOP(=O)(OCC)c1cccc(NCC(=O)O)c1
- inhibition [2]: 42%

Compound: N[C@@H](CCCP(=O)(O)O)C(=O)O
- Activity [8]: inactive

Compound: CSc1cccc(NCC(=O)O)c1
- Activity [9]: inactive

Compound: O=C(O)CNc1ccc(O)c(S(=O)(=O)O)c1
- inhibition [7]: 48%

Compound: O=C(O)c1cccc(N[C@H](CO)C(=O)O)c1
- Activity [10]: Active

Compound: CCOP(=O)(OCC)c1cccc(N[C@@H](CO)C(=O)O)c1
- Activity [10]: Active

Compound: CCOP(=O)(OCC)c1cccc(N[C@H](CO)C(=O)O)c1
- Activity [10]: Active

Compound: CSc1cccc(N[C@H](CO)C(=O)O)c1
- Activity [11]: inactive

Compound: CS(=O)(=O)CC[C@H](N)C(=O)O
- inhibition (Ovis aries [12]): 67%
- inhibition [7]: 33%

Compound: NC(Cc1ccccc1CP(=O)(O)O)C(=O)O (centres undefined)
- Activity [13]: inactive

Compound: N[C@@H](CCP(=O)(O)O)C(=O)O
- pKi [14]: 4.27
- inhibition (Escherichia coli): 61%

Compound: C[S+]([O-])c1cccc(N[C@@H](CO)C(=O)O)c1 (some centres undefined)
- inhibition [7]: 13%

Compound: C[S+]([O-])c1cccc(NCC(=O)O)c1 (centres undefined)
- inhibition [7]: 30%

Compound: NC(Cc1ccc(CP(=O)(O)O)cc1)C(=O)O (centres undefined)
- Activity [15]: inactive

Compound: O=C(O)c1cccc(NC(=O)c2nc[nH]n2)c1
- inhibition [2]: 26%

Compound: NS(=O)(=O)c1cccc(N[C@@H](CO)C(=O)O)c1
- Activity [10]: Active

Compound: NS(=O)(=O)c1ccc2[nH]c(=O)[nH]c2c1
- inhibition [2]: 24%

Compound: N[C@@H](CCNO)C(=O)O
- pKi [16]: 5.15
- pKi (Glutamine synthetase [17]): 4.68
- inhibition [7]: 26%

Compound: CP(=O)(O)CCC(N)C(=O)O (racemic) [GLUFOSINATE]
- pIC50 [4]: 5.72

Compound: NS(=O)(=O)c1cccc(N[C@H](CO)C(=O)O)c1
- inhibition [7]: 33%

Compound: C[S+]([O-])CC[C@H](N)C(=O)O (some centres undefined)
- inhibition (Ovis aries [12]): 11%

Compound: O=C(O)CNc1cccc(C(=O)O)c1
- Activity [10]: Active

Compound: O=C(O)c1cccc(N[C@@H](CO)C(=O)O)c1
- Activity [10]: Active
